B1: Osa-1-4 twister ribozyme (parent)
chain: CCGCCUAACACUGCCAAUGCCGGUCCCAAGCCCGGAUAAAAGUGGAGGGGGCGG

In this data set the parent is B1. Description: self-cleavage, relative activity (ratio to wild type); higher = more cleavage; co-transcriptional. The gist of the method:
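For each read, cleavage status was taken from whether upstream sequence was present. The reads came from an Oryza sativa twister ribozyme of 54 nucleotides, whose DNA template was synthesised with 97 % wild-type base and 1 % of each other base at the 48 positions downstream of the cleavage site. The template was transcribed in vitro at 37 °C for 2 h with co-transcriptional self-cleavage, and the RNA was reverse-transcribed using a template-switching oligonucleotide, PCR-amplified and deep-sequenced. Relative activity is the fraction cleaved normalised to wild type.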
As for CCGCCUAACACUGCCAAUGCCGGUCCCAAGCCCGGGUAAAAGUCGAGGGGGCGG [A36G G44C], the self-cleavage stood at 0.97.

For CCGCCUAACACUGCCAAUGCCGGUCCCAAGCCCGGGUAAAAGUAGAGGGGGCGG [A36G G44A], the self-cleavage turned out to be 1.01.

With CCGCCUAACACUGCCAAUGCCGGUCCCAAGCCCGGGUAAAAGUUGAGGGGGCGG [A36G G44U], the self-cleavage stood at 0.97.

CCGCCUAACACUGCCAAUGCCGGUCCCAAUCCCGGGUAAAAGUGGAGGGGGCGG [A36G G30U]: the self-cleavage turned out to be 0.05.

As for CCGCCUAACACUGCCAAUGCCGGUCCCAACCCCGGGUAAAAGUGGAGGGGGCGG [A36G G30C], the self-cleavage was found to be 0.05.

On to CCGCCUAACACUGCCAAUGCCGGUCCCAAACCCGGGUAAAAGUGGAGGGGGCGG [A36G G30A], for which the self-cleavage came out at 0.05.

In the case of CCGCCUAACACUGCCAAUGCCUGUCCCAAGCCCGGGUAAAAGUGGAGGGGGCGG [A36G G22U], the self-cleavage is 0.57.

CCGCCUAACACUGCCAAUGCCAGUCCCAAGCCCGGGUAAAAGUGGAGGGGGCGG [A36G G22A]: the self-cleavage is 1.01.

CCGCCUAACACUGCCAAUGCCCGUCCCAAGCCCGGGUAAAAGUGGAGGGGGCGG [A36G G22C]: the self-cleavage is 0.07.

On to CCGCCUAACACUGCCAAUGCCGGUCCCAAGCCCGGGUAAAAGUGGAGGGAGCGG [A36G G50A], for which the self-cleavage came to 0.76.

As to CCGCCUAACACUGCCAAUGCCGGUCCCAAGCCCGGGUAAAAGUGGAGGGCGCGG [A36G G50C], the self-cleavage amounted to 1.04.

Take CCGCCUAACACUGCCAAUGCCGGUCCCAAGCCCGGGUAAAAGUGGAGGGUGCGG [A36G G50U]: the self-cleavage came to 1.04.

Regarding CCGCCUAACACUGCCAAUGCCGGUCCCAAGCCCGUGUAAAAGUGGAGGGGGCGG [A36G G35U], the self-cleavage came out at 0.91.

For the variant CCGCCUAACACUGCCAAUGCCGGUCCCAAGCCCGCGUAAAAGUGGAGGGGGCGG [A36G G35C], the self-cleavage came to 0.93.

As to CCGCCUAACACUGCCAAUGCCGGUCCCAAGCCCGAGUAAAAGUGGAGGGGGCGG [A36G G35A], the self-cleavage was found to be 0.92.

In the case of CCGCCUAACACUGCCAAUGCCGGUCCCAAGCCCGGGUAAAAGUGGAGGGGGGGG [A36G C52G], the self-cleavage was determined as 1.04.

CCGCCUAACACUGCCAAUGCCGGUCCCAAGCCCGGGUAAAAGUGGAGGGGGUGG [A36G C52U]: the self-cleavage was determined as 1.02.

Turning to CCGCCUAACACUGCCAAUGCCGGUCCCAAGCCCGGGUAAAAGUGGAGGGGGAGG [A36G C52A], the self-cleavage was found to be 1.01.

In the case of CCGCCUAACACUGCCAAUUCCGGUCCCAAGCCCGGGUAAAAGUGGAGGGGGCGG [A36G G19U], the self-cleavage is 0.99.

Take CCGCCUAACACUGCCAAUACCGGUCCCAAGCCCGGGUAAAAGUGGAGGGGGCGG [A36G G19A]: the self-cleavage came to 0.8.

Turning to CCGCCUAACACUGCCAAUCCCGGUCCCAAGCCCGGGUAAAAGUGGAGGGGGCGG [A36G G19C], the self-cleavage worked out at 0.13.

In the case of CCGCCUAACACUGCCAAUGCCGCUCCCAAGCCCGGGUAAAAGUGGAGGGGGCGG [A36G G23C], the self-cleavage was determined as 0.07.

On to CCGCCUAACACUGCCAAUGCCGUUCCCAAGCCCGGGUAAAAGUGGAGGGGGCGG [A36G G23U], for which the self-cleavage amounted to 0.13.

CCGCCUAACACUGCCAAUGCCGAUCCCAAGCCCGGGUAAAAGUGGAGGGGGCGG [A36G G23A]: the self-cleavage turned out to be 0.62.

On to CCGCCUAACACUGCCAAUGCCGGUCCCAAGCCCGGGUAAAAGUGGAGCGGGCGG [A36G G48C], for which the self-cleavage was 0.15.

For the variant CCGCCUAACACUGCCAAUGCCGGUCCCAAGCCCGGGUAAAAGUGGAGUGGGCGG [A36G G48U], the self-cleavage stood at 0.12.

Take CCGCCUAACACUGCCAAUGCCGGUCCCAAGCCCGGGUAAAAGUGGAGAGGGCGG [A36G G48A]: the self-cleavage was 0.15.

With CCGCCUAACACUGCCAAUGCCGGUCCCAAGCCGGGGUAAAAGUGGAGGGGGCGG [A36G C33G], the self-cleavage amounted to 0.09.

As for CCGCCUAACACUGCCAAUGCCGGUCCCAAGCCUGGGUAAAAGUGGAGGGGGCGG [A36G C33U], the self-cleavage is 0.94.

Turning to CCGCCUAACACUGCCAAUGCCGGUCCCAAGCCCGGGUAAAAAUGGAGGGGGCGG [A36G G42A], the self-cleavage is 0.8.

Regarding CCGCCUAACACUGCCAAUGCCGGUCCCAAGCCCGGGUAAAAUUGGAGGGGGCGG [A36G G42U], the self-cleavage came to 0.08.

On to CCGCCUAACACUGCCAAUGCCGGUCCCAAGCCCGGGUAAAACUGGAGGGGGCGG [A36G G42C], for which the self-cleavage was determined as 0.24.

Turning to CCGCCUAACACUGCCAAUGCCGGUCCCAAGCCCGGGUAAAAGUGGAAGGGGCGG [A36G G47A], the self-cleavage was determined as 0.54.

As for CCGCCUAACACUGCCAAUGCCGGUCCCAAGCCCGGGUAAAAGUGGAUGGGGCGG [A36G G47U], the self-cleavage came to 0.47.

Take CCGCCUAACACUGCCAAUGCCGGUCCCAAGCCCGGGUAAAAGUGGACGGGGCGG [A36G G47C]: the self-cleavage turned out to be 0.2.

CCGCCUAACACUGCCAAUGCCGGUCCCAAGCCCAGGUAAAAGUGGAGGGGGCGG [A36G G34A]: the self-cleavage was determined as 0.91.

For the variant CCGCCUAACACUGCCAAUGCCGGUCCCAAGCCCUGGUAAAAGUGGAGGGGGCGG [A36G G34U], the self-cleavage was 0.82.

Regarding CCGCCUAACACUGCCAAUGCCGGUCCCAAGCCCCGGUAAAAGUGGAGGGGGCGG [A36G G34C], the self-cleavage was 0.31.

With CCGCCUAACACUGCCAAUGCCGGUCCCAAGCCCGGGUAAAAGUGGAGGAGGCGG [A36G G49A], the self-cleavage was 0.24.

Turning to CCGCCUAACACUGCCAAUGCCGGUCCCAAGCCCGGGUAAAAGUGGAGGCGGCGG [A36G G49C], the self-cleavage was 0.08.

Turning to CCGCCUAACACUGCCAAUGCCGGUCCCAAGCCCGGGUAAAAGUGGAGGUGGCGG [A36G G49U], the self-cleavage was 0.27.

CCGCCUAACACUUCCAAUGCCGGUCCCAAGCCCGGGUAAAAGUGGAGGGGGCGG [A36G G13U]: the self-cleavage turned out to be 0.03.

CCGCCUAACACUACCAAUGCCGGUCCCAAGCCCGGGUAAAAGUGGAGGGGGCGG [A36G G13A]: the self-cleavage was 0.24.

Take CCGCCUAACACUCCCAAUGCCGGUCCCAAGCCCGGGUAAAAGUGGAGGGGGCGG [A36G G13C]: the self-cleavage stood at 0.03.

Turning to CCGCCUAACACUGCCAAUGCCGGUCCCAAGCCCGGGUAAAAGUGCAGGGGGCGG [A36G G45C], the self-cleavage stood at 0.07.

Turning to CCGCCUAACACUGCCAAUGCCGGUCCCAAGCCCGGGUAAAAGUGAAGGGGGCGG [A36G G45A], the self-cleavage amounted to 0.54.

CCGCCUAACACUGCCAAUGCCGGUCCCAAGCCCGGGUAAAAGUGUAGGGGGCGG [A36G G45U]: the self-cleavage was 0.21.

As to CCGCCUAACACUGCCAAUGCCGGUCCCAAGCCCGGGUAAAAGUGGAGGGGCCGG [A36G G51C], the self-cleavage stood at 0.18.

As to CCGCCUAACACUGCCAAUGCCGGUCCCAAGCCCGGGUAAAAGUGGAGGGGACGG [A36G G51A], the self-cleavage stood at 0.78.

These data come from the RNAGym collection of RNA variant scans (doi:10.1002/anie.201605470).
